Experimental data: ChEMBL document CHEMBL4350958, “Rational Design of Short Peptide Variants by Using Kunitzin-RE, an Amphibian-Derived Bioactivity Peptide, for Acquired Potent Broad-Spectrum Antimicrobial and Improved Therapeutic Potential of Commensalism Coinfection of Pathogens” (J Med Chem, 2019)

Key:
[1] = Cytotoxicity against mouse RAW264.7 cells assessed as cell viability at 2 to 64 uM measured after 18 to 24 hrs by MTT assay relative to control; assay type: cell-based; settings: RAW264.7 cells, read-out: Activity
Summary of the method: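 MTT assay: RAW264.7 cells seeded at 1.0–2.0×10^4 per well and exposed to peptide (2–64 µM) for 18–24 h at 37 °C in 5% CO2. MTT (0.5 mg/mL) added for 4 h, formazan dissolved in DMSO, read at 570 nm. At least three independent experiments with triplicate wells.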

Staphylococcus aureus [2] = test: Antibacterial activity against methicillin-resistant Staphylococcus aureus ATCC 43300 measured after 24 hrs; assay type: functional; settings: ATCC 43300, 24 h
Summary of the method: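 Broth microdilution modified from NCCLS. Mid-log bacteria at (0.5–1) × 10^5 CFU mL−1 in MHB, mixed with peptides serially diluted in 0.2% BSA. Incubated 24 h at 37 °C, read at A492. MIC taken as lowest concentration giving 95% growth inhibition. At least three independent experiments, each with three technical replicates.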

[3] = Antibacterial activity against Salmonella pullorum ATCC 7913 measured after 24 hrs; assay type: functional, Salmonella enterica subsp. enterica serovar Pullorum; settings: Salmonella enterica, ATCC 7913, 24 h
Summary of the method: (§1)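 Broth microdilution adapted from NCCLS. Mid-log bacteria were diluted in MHB to a final (0.5–1) × 10^5 CFU mL−1. Peptides were serially diluted in 0.2% BSA and mixed with an equal volume of cells. After 24 h at 37 °C, MIC was read at A492 as the lowest concentration inhibiting 95% of growth. At least three independent experiments, each with three technical replicates.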

Escherichia coli [4] = test: Antibacterial activity against Escherichia coli K88 measured after 24 hrs; assay type: functional; settings: K88, 24 h; summary of the method: as §1
Salmonella typhimurium [5] = test: Antibacterial activity against Salmonella typhimurium C7731 measured after 24 hrs; assay type: functional, Salmonella enterica subsp. enterica serovar Typhimurium; settings: Salmonella enterica, C7731, 24 h; summary of the method: as §1
Candida parapsilosis = test: Antifungal activity against Candida parapsilosis cgmcc2.3989 measured after 48 hrs by broth microdilution method; assay type: functional; settings: Lodderomyces parapsilosis, cgmcc2.3989, 48 h
Summary of the method: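 Modified CLSI M27-A2 microdilution. Yeast colonies were diluted in MOPS-buffered RPMI 1640 to a final (0.5–1) × 10^3 CFU mL−1 and mixed with an equal volume of peptide serially diluted in 0.2% BSA. After 48 h at 28 °C, MIC was read at A492 as the lowest concentration inhibiting 95% of growth. At least three independent experiments, each with three technical replicates.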

Escherichia coli [6] = test: Bactericidal activity against Escherichia coli UB1005 incubated for 24 hrs followed by replating on agar plate and measured after overnight incubation; assay type: functional; settings: UB1005, 24 h, read-out: MBC>99.9
Summary of the method: (§2)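 Mid-log bacteria diluted in MHB to (0.5–1) × 10^5 CFU/mL and mixed 1:1 with peptide serially diluted in 0.2% BSA. After 24 h at 37 °C, 50 μL of each mixture was plated on agar and incubated overnight. MBC taken as the lowest concentration killing >99.9% of cells. At least three independent experiments, each with three technical replicates.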

Salmonella typhimurium [7] = test: Bactericidal activity against Salmonella typhimurium ATCC 14028 incubated for 24 hrs followed by replating on agar plate and measured after overnight incubation; assay type: functional, Salmonella enterica subsp. enterica serovar Typhimurium; settings: Salmonella enterica, ATCC 14028, 24 h; read-out: MBC>99.9; summary of the method: as §2
Escherichia coli [8] = test: Bactericidal activity against Escherichia coli K88 incubated for 24 hrs followed by replating on agar plate and measured after overnight incubation; assay type: functional; settings: K88, 24 h, read-out: MBC>99.9; summary of the method: as §2
Escherichia coli [9] = test: Bactericidal activity against Escherichia coli 078 incubated for 24 hrs followed by replating on agar plate and measured after overnight incubation; assay type: functional; settings: Escherichia coli, 078, 24 h; read-out: MBC>99.9
Summary of the method: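 After the 24 h, 37 °C MHB microdilution (0.5–1 × 10^5 CFU mL−1 inoculum, peptides diluted in 0.2% BSA), 50 μL from each well was plated on agar and incubated overnight. MBC was taken as the lowest concentration killing >99.9% of cells. Three or more independent experiments, each with triplicate technical replicates.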

Salmonella typhimurium [10] = test: Bactericidal activity against Salmonella typhimurium C7731 incubated for 24 hrs followed by replating on agar plate and measured after overnight incubation; assay type: functional, Salmonella enterica subsp. enterica serovar Typhimurium; settings: Salmonella enterica, C7731, 24 h; read-out: MBC>99.9; summary of the method: as §2
Candida tropicalis = test: Fungicidal activity against Candida tropicalis cgmcc2.1975 incubated for 48 hrs followed by replating on YM agar plate and measured after 48 hrs; assay type: functional
Summary of the method: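 Yeast diluted in MOPS-buffered RPMI 1640 to (0.5–1) × 10^3 CFU/mL (CLSI M27-A2, modified) and mixed 1:1 with peptide serially diluted in 0.2% BSA. After 48 h at 28 °C, 50 μL per well was plated on YM agar and incubated 48 h at 28 °C. MFC taken as the lowest concentration killing ≥99.9% of cells. Three or more independent experiments, triplicate wells.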

Escherichia coli [11] = test: Antibacterial activity against Escherichia coli ATCC 25922 measured after 18 to 24 hrs in presence of KCl; assay type: functional
Escherichia coli [12] = test: Antibacterial activity against Escherichia coli ATCC 25922 measured after 18 to 24 hrs in presence of NH4Cl; assay type: functional
Staphylococcus aureus [13] = test: Antibacterial activity against Staphylococcus aureus ATCC 29213 measured after 18 to 24 hrs in presence of MgCl2; assay type: functional
Candida albicans [14] = test: Antifungal activity against Candida albicans cgmcc2.2086 measured after 48 hrs in presence of CaCl by broth microdilution method; assay type: functional; settings: cgmcc2.2086, 48 h
Candida albicans [15] = test: Antifungal activity against Candida albicans cgmcc2.2086 measured after 48 hrs in presence of ZnCl by broth microdilution method; assay type: functional; settings: cgmcc2.2086, 48 h
[16] = Therapeutic index, ratio of MHC10 for hemolytic activity in human RBC to MIC95 against Escherichia coli ATCC 25922; assay type: toxicity; settings: human red blood cells (erythrocytes), pooled result: one value given for 9 cell lines, strains, targets or settings, read-out: TI
Summary of the method: (§3)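 Therapeutic index = MHC divided by MIC. MHC is the lowest concentration giving >10% lysis of human RBC (1 h, 37 °C, 1-128 µM, A576). MIC is 95% growth inhibition by broth microdilution: bacteria in MHB 24 h at 37 °C; Candida in MOPS-buffered RPMI 1640 at (0.5–1) × 10^3 CFU mL−1, 48 h at 28 °C.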

[17] = Therapeutic index, ratio of MHC10 for hemolytic activity in human RBC to MIC95 against Staphylococcus epidermidis ATCC 12228; assay type: toxicity; settings: human red blood cells (erythrocytes), read-out: TI; summary of the method: as §3
[18] = Therapeutic index, ratio of MHC10 for hemolytic activity in human RBC to MIC95 against Candida albicans cgmcc2.2086; assay type: toxicity; settings: human red blood cells (erythrocytes), read-out: TI; summary of the method: as §3
[19] = Conformational stability in pH 7.4 sodium phosphate buffer assessed as absorption spectra at minimum dichroic band at 35 uM by CD spectra analysis; assay type: physicochemical; settings: pH 7.4, 35 µM
Summary of the method: (§4)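 CD spectra from 190 to 250 nm of peptide at 35 μM in 10 mM PBS, 30 mM SDS micelles or 50% TFE, recorded in a 1.0-mm quartz cell. Ellipticity was converted to mean residue ellipticity. Three independent scans, each averaged over more than 3 runs.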

[20] = Conformational stability in 50% trifluoro-ethyl alcohol assessed as alpha-helical structural propensity by measuring absorption spectra at minimum dichroic band at 35 uM by CD spectra analysis; assay type: physicochemical; summary of the method: as §4

Substance	viability at up to 64 µM [1]	MIC95 (Staphylococcus aureus [2])	MIC95 [3]	MIC95 (Escherichia coli [4])	MIC95 (Salmonella typhimurium [5])	MIC95 (Candida parapsilosis)	MBC (Escherichia coli [6])	MBC (Salmonella typhimurium [7])	MBC (Escherichia coli [8])	MBC (Escherichia coli [9])	MBC (Salmonella typhimurium [10])	MFC<=99.9 (Candida tropicalis)	MIC95 (Escherichia coli [11])	MIC95 (Escherichia coli [12])	MIC95 (Staphylococcus aureus [13])	MIC95 (Candida albicans [14])	MIC95 (Candida albicans [15])	selectivity ratio [16]	selectivity ratio [17]	selectivity ratio [18]	further results
H-AARIILRYRFR-NH2	90 to 100%	4 µM	4 µM	4 µM	4 µM	64 µM	8 µM	16 µM	8 µM	4 µM	8 µM	32 µM	32 µM	8 µM	8 µM	128 µM	64 µM	47	64	8	Wavelength of minimum CD band [19]: 200 nm; Activity [20]: 208 to 222 nm
H-AARIILRRRFR-NH2	90 to 100%	16 µM	16 µM	16 µM	8 µM	64 µM	64 µM	64 µM	32 µM	32 µM	16 µM	128 µM	64 µM	8 µM	32 µM	> 128 µM	> 128 µM	14.8	13.4	3.17	Wavelength of minimum CD band [19]: 200 nm; Activity [20]: 208 to 222 nm
